Results published in ChEMBL document CHEMBL1122057, “Synthesis and structure--activity relationship of nonyl 3-acyldithiocarbazates and related compounds for uncoupling activities” (J Med Chem, 1982).
Activity calls are given as the source filed them. The rule behind the calls is not given here.

Legend:
[1] = species: Rattus norvegicus; test: Concentration required for the maximal release of state 4 respiration of rat liver mitochondria, relative to N'-Benzoyl-hydrazinecarbodithioic acid nonyl ester; format: functional, organism-based
[2] = species: Rattus norvegicus; test: Concentration required for the maximal release of state 4 respiration of rat liver mitochondria using succinate as substrate; format: functional
Method in brief: (§1)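 Rat liver mitochondria isolated by a prior method, about 0.7 mg/mL in most runs. Medium: 200 mM sucrose, 2 mM MgCl2, 1 mM EDTA, 10 mM potassium phosphate pH 7.2, 25 °C. Substrate 10 mM succinate plus rotenone 1 μg/mg protein. O2 uptake in state 4 followed by Clark electrode after compound addition. Value is the concentration giving maximal release of respiration.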

[3] = species: Rattus norvegicus; test: Concentration required for the maximal release of state 4 respiration of rat liver mitochondria using succinate as substrate; Inactive; format: functional; method in brief: as §1

| SMILES | RA [1] | C100 [2] [µM] | C100 [3] |
| --- | --- | --- | --- |
| CCCCCCCCCSC(=S)NC(=O)c1ccccc1 | 5.7 | 27.9 | – |
| CCCCCCCCCS/C(S)=N/NC(=O)C1CCCCC1 | 35 | 4.52 | – |
| CCCCCCCCCS/C(S)=N/c1ccccc1 | 0 | – | inactive |
| CCCCCCCCCS/C(S)=N/NC(=O)c1ccc([N+](=O)[O-])cc1 | 125 | 1.27 | – |
| CCCCCCCCCSC(=S)N(C)N(C)C(=O)c1ccccc1 | 0 | – | inactive |
| CCCCCCCCCS/C(S)=N/N(C)C(=O)c1ccccc1 | 1.3 | 112 | – |
| CCCCCCCCCS/C(=N/N(C)C(=O)c1ccccc1)SC | 0 | – | inactive |
| CCCCCCCCCS/C(S)=N/NC(C)=O | 0.61 | 457 | – |
| CCCCCCCCCS/C(S)=N/Cc1ccccc1 | 0.44 | 360 | – |
| CCCCCCCCCS/C(S)=N/NC(=O)c1ccc(N(C)C)cc1 | 23 | 6.9 | – |
| CCCCCCCCCS/C(S)=N/NC(=O)c1ccccc1 | 100 | 1.59 | – |
| CCCCCCCCCS/C(S)=N/NC(=O)c1ccc(Cl)c(Cl)c1 | 82 | 1.93 | – |
| CCCCCCCCCS/C(S)=N/NC(=O)c1ccccn1 | 112 | 1.42 | – |
| CCCCCCCCCS/C(S)=N/NC(=O)c1ccc(OC)cc1 | 65 | 2.46 | – |
| CCCCCCCCCS/C(S)=N/N=C/c1ccccc1 | 0.26 | 604 | – |
| CCCCCCCCCS/C(S)=N/NCc1ccccc1 | 0.02 | 8350 | – |
| CCCCCCCCCS/C(S)=N/Nc1ccccc1 | 0.1 | 1530 | – |
| CCCCCCCCCSC(=S)N(C)NC(=O)c1ccccc1 | 6.9 | 40.3 | – |
| CCCCCCCCCS/C(S)=N/NC(=O)c1ccc(Cl)cc1 | 109 | 1.46 | – |
| CCCCCCCCCS/C(S)=N/NC(=O)c1ccc(F)cc1 | 101 | 1.57 | – |
| CCCCCCCCCS/C(S)=N/NC(=O)c1cccc2ccccc12 | 47 | 3.36 | – |
| CCCCCCCCCS/C(=N/NC(=O)c1ccccc1)SC | 9.3 | 30.1 | – |
